APJ antag: blocks the human apelin receptor APJ; 330,000 compounds, 0.32% hits; inhibition, % at 20 µM; AID 2521; CHO-K1 APJ beta-arrestin complementation, luminescence;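 active means inhibition above about 40% at 20 µM, limit read from the data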;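 further: cells challenged with 10 nM apelin-13 agonist together with compound; plate controls were apelin-13 plus DMSO wells for no effect and DMSO wells lacking apelin-13 for full effect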
EBI2 antag: blocks human EBI2 receptor beta-arrestin signaling; P32249; EBI2 beta-arrestin recruitment, luminescence, 7a,25-OHC stimulated; inhibition, % at 5 µM; 360,000 compounds, 0.81% hits; AID 651636; in the data active means inhibition above about 38%;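 further: enzyme fragment complementation signal reports receptor beta-arrestin coupling in cells; 0% = agonist plus DMSO wells and 100% = wells without agonist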
APJ agonist: activates the human apelin receptor APJ | P35414 | CHO-K1 APJ PathHunter beta-arrestin, luminescence; 0% DMSO wells, 100% apelin | activation, % at 20 µM | 330,000 compounds, 0.11% hits | AID 2520;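 active means activation more than six SD over the plate average, tested at 20 µM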;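 further: 0% = DMSO alone and 100% = apelin-13 at 10 nM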
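assay system = CHO-K1 APJ beta-arrestin complementation cell line | input = cell density 1000 per well | dosing = compound 20 µM once, DMSO 1% | timing = compound 90 min 25 °C, reagent 1 h | measured by = luminescence from split beta-galactosidase complementation, Galacton Star/Emerald II substrate | read-out basis = APJ agonist activity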
CCR6 antag: CCR6 (human) receptor antagonism | CHO-K1 CCR6 PathHunter beta-arrestin, luminescence, CCL20-stimulated | 340,000 compounds, 0.49% hits | inhibition, % at 20 µM | AID 493098;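 active means compounds whose inhibition of the agonist-driven luminescence signal at 20 µM reaches about 50%, limit read from the data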;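 further: cells stimulated with CCL20 at 14 nM final; plate controls were DMSO with CCL20 for no effect and DMSO without agonist for full effect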
CXCR6 block: blocks human CXCR6 beta-arrestin recruitment | 360,000 compounds, 0.36% hits | inhibition, % at 20 µM | AID 602244 | CHO-K1 PathHunter CXCR6 beta-arrestin, luminescence; in the data active means inhibition above about 34%, passing the limit was not always enough;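 further: antagonist mode with CXCL16 agonist at 10 nM final; 0% = 10 nM CXCL16 with DMSO and 100% = unstimulated wells without agonist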
Target sequence (O00574 whole entry, looked up): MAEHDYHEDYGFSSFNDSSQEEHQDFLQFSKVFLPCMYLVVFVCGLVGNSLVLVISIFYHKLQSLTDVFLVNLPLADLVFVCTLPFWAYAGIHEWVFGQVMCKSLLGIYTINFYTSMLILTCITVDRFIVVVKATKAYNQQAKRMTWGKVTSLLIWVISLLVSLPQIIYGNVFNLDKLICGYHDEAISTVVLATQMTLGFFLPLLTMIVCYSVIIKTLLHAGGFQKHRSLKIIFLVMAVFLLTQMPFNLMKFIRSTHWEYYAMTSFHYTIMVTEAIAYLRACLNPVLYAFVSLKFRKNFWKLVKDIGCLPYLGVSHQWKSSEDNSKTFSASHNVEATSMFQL
iPSC survival up: hiPSC single-cell survival enhancement; AID 602274; survival enhancement, % at 20 µM; 360,000 compounds, 0.044% hits; ATPlite luminescence; 100% = ROCK inhibitor wells, 0% = DMSO; in the data active means survival enhancement above about 18%;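 further: cells exposed to compounds for 16 hours before the ATP read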
CXCR6 antag conf: CXCR6 antagonism confirmation, single concentration; shares compounds with CXCR6 block; CHO-K1 CXCR6 PathHunter beta-arrestin, luminescence; inhibition, % at 20 µM; 700 compounds, 65% hits; AID 602409;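 active means mean inhibition over four retests above 40%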;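 further: receptor stimulated with 10 nM CXCL16 agonist; beta-galactosidase fragment complementation upon beta-arrestin recruitment to receptor; plate controls were CXCL16 plus DMSO for no effect and DMSO without CXCL16 for full effect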
An asterisk follows results filed as active; · = not tested or not shown. An excerpt weighted towards active compounds, which were near 1.5% of everything screened.

SMILES | APJ antag | EBI2 antag | APJ agonist | CCR6 antag | CXCR6 block | iPSC survival up | CXCR6 antag conf
O=C(CSc1cccc2cccnc12)N1CCCC1 | 27 | 31 | -7 | 70* | 52* | -1 | 69*
Cc1ccc(-c2cc(C(=O)Nc3ccccc3C(N)=O)c3ccccc3n2)o1 | 28 | 11 | -5 | 18 | 47* | 0 | 1
CCc1ccc2nc(Nc3nc(COC)cc(=O)[nH]3)nc(C)c2c1 | 13 | -2 | -1 | 17 | -1 | 1 | ·
COc1ccc(-c2c(C(=O)c3ccccc3)[nH]c(N)c2C(=O)c2ccccc2)cc1OC | · | 3 | · | · | 42* | -1 | 41*
N#C/C(=C/C1=C(N2CCOCC2)C(=C/c2ccccc2)/CC1)C(=O)Nc1ccccc1F | · | 21 | · | 45 | 30 | -1 | ·
CCCC/C=C1/CCC(CN(C)C)C1=O (stereo not drawn) | · | -1 | · | 52* | 34* | -3 | 48*
COc1ccc(-c2cc(=O)n(-c3ccc([N+](=O)[O-])cc3)[nH]2)cc1 | 29 | 1 | -5 | 38 | 41* | 0 | 14
COc1cc(/C=C/c2ccc3c(Br)cc(Br)c(O)c3n2)ccc1O | · | 13 | · | 68* | 42* | 0 | 51*
Cc1ccc(C2=NC(=O)/C(=C/c3cc(O)c(O)c(Br)c3)S2)cc1 | 22 | 4 | -8 | 48 | 32 | -1 | ·
CNC(=O)c1nnsc1S(=O)c1ccc(Cl)cc1 (stereo not drawn) | 27 | 7 | -4 | 99* | 96* | -6 | 97*
Cc1cc(C)c(OCC(=O)NCC2COc3ccccc3O2)c(C)c1 (stereo not drawn) | -2 | 1 | -1 | 13 | 7 | 0 | ·
Cc1sc(Cc2nc(O)cs2)nc1-c1ccccc1 | 45* | 5 | -9 | 33 | 52* | 0 | 38
COc1ccccc1NOC(=O)CCOc1ccccc1 | · | 7 | · | 10 | -1 | 2 | ·
Cc1cccc(CS(=O)(=O)c2ncc(Cl)c(C(=O)NCc3ccc4c(c3)OCO4)n2)c1 | -11 | 17 | -5 | 48 | 57* | 0 | 44*
Cc1ccc(/C=C/c2ccc3cccc(O)c3n2)s1 | -23 | 0 | 1 | 52* | 36* | 0 | 38
COc1cccc(C(C(=O)NC(C)(C)C)N(C(=O)CCC(=O)Nc2cc(C)on2)C(C)C)c1OC (stereo not drawn) | 4 | 0 | -3 | -6 | 47* | -2 | 7
Cc1cc(C)cc(NC(=O)C(=O)NCC2CCCO2)c1 (stereo not drawn) | 14 | -9 | -3 | -3 | -1 | 1 | ·
O=[N+]([O-])c1ccc(Sc2cccc3cccnc23)c([N+](=O)[O-])c1 | 37 | 33 | -4 | 56* | 53* | 1 | 70*
COc1cccc(/C=C2/CCC(CN(C)C)C2=O)c1 (stereo not drawn) | · | 23 | · | 92* | 71* | -2 | 54*
CCCc1nnc(NS(=O)(=O)c2ccc(C)cc2)o1 | · | -1 | · | 10 | -4 | 0 | ·
Cc1ccc(F)cc1CNC(=O)C1CCC(=O)N(C2CC2)C1 (stereo not drawn) | -2 | -8 | -6 | -1 | 38* | 0 | -5
C(#Cc1c(-c2ccsc2)sc2ccccc12)c1ccsc1 | -6 | -1 | -4 | 18 | -22 | 0 | ·
O=C(CSC1=Nc2ccccc2C2CC=NN12)NCc1ccco1 (stereo not drawn) | 27 | 9 | -8 | 24 | 11 | 2 | ·
O=C(Nc1nc(-c2ccccc2)c(-c2ccccc2)o1)c1ccc(F)cc1 | 16 | 5 | -4 | · | 41* | 1 | 27
Cc1cc(OC(=O)Cc2cccc3ccccc23)c([N+](=O)[O-])c(=O)[nH]1 | 5 | -13 | -5 | -9 | 39* | 6 | -2
SMILES | APJ antag | EBI2 antag | APJ agonist | CCR6 antag | CXCR6 block | iPSC survival up | CXCR6 antag conf
CCN(CC)C(=O)CSc1nc2c(sc(=S)n2CC)c(=O)n1-c1ccccc1 | -4 | 10 | -3 | -1 | 6 | 2 | ·
CCOC(=O)c1ccc(Nc2nc(C)cc(C)n2)cc1 | · | 28 | · | 0 | 1 | 0 | ·
Cc1cc(O)c(-c2cc(O)c(C)cc2O)cc1O | 0 | 27 | 10 | · | 64* | 0 | 80*
COc1ccc(CNc2cccc3[nH]c(C(F)(F)F)nc23)cc1OC | 4 | 13 | -1 | 6 | -7 | 1 | ·
Cc1cc(C)cc(NC(=O)C(NCC2CCCO2)c2ccccc2)c1 (stereo not drawn) | -15 | 5 | -3 | 8 | 60* | -3 | 10
CC(C)c1ccccc1OCC(=O)Nc1ccccc1C(=O)N1CCOCC1 | -4 | -12 | -1 | 15 | 2 | 0 | ·
O=C(Nc1ncccc1O)c1ccc(Oc2ccccc2)cc1 | 1 | -3 | 0 | -7 | -5 | 0 | ·
Cn1c(SCC(=O)NCC2CCCO2)nnc1-c1ccco1 (stereo not drawn) | -5 | -11 | -4 | 0 | -2 | 0 | ·
CNC(=O)c1c(NC(=O)CCS(=O)(=O)c2ccc(C)cc2)sc(C)c1C | 19 | 1 | -2 | -12 | -1 | 0 | ·
CC(C)(C)c1nnc(NS(=O)(=O)c2ccc([N+](=O)[O-])cc2)s1 | -9 | 7 | 4 | -18 | 5 | 2 | ·
CCCNC(=O)c1nnsc1S(=O)(=O)c1ccc(Cl)cc1 | 23 | 12 | -3 | 74* | 65* | -5 | 83*
COc1ccc(/C=C/c2ccc3cccc(O)c3n2)c(OC)c1OC | 31 | 15 | -7 | 61* | 38* | 0 | 44*
COC(=O)c1ccc(NC(=O)c2nc(S(=O)(=O)Cc3cccc(C)c3)ncc2Cl)cc1 | 34 | 47* | -11 | 67* | 66* | 19 | 61*
S=C(Nc1ccccc1)c1ccccn1 | 9 | 0 | -7 | · | 56* | -1 | 79*
O=C/C(=C\Nc1ccc(Cl)cn1)c1nc2cc(Cl)ccc2o1 | 15 | 4 | -5 | -12 | -3 | 0 | ·
O=[N+]([O-])c1ccc(/C=N/Nc2nc(NCc3ccccc3)nc(N3CCOCC3)n2)cc1 | -8 | 3 | 0 | -9 | -1 | -1 | ·
CC(=O)CC(=O)NC1CCc2ccccc21 (stereo not drawn) | · | 0 | · | 5 | 5 | -2 | ·
O=C(c1ccccc1)c1ccccc1N1C(=O)C=CC1=O | 27 | 4 | 1 | · | 74* | 3 | 16
CC(=NO)C1CCC2C3CCC4=CC(=NO)CCC4(C)C3C(O)CC12C (stereo not drawn) | · | 5 | · | 57* | 44* | -2 | 57*

Screens deposited in PubChem by Sanford-Burnham Center for Chemical Genomics.
